Source: article PMC12177174 (iScience, 2025)
Where “and” joins values, the source holds several entries; their conditions need not be identical. Equal values may be shown once.

Tests used:
[1] = cited from earlier work
bone mineral density = settings: cited from earlier work
tumor = settings: cited from earlier work
lung collagen deposition = settings: cited from earlier work
CTX-1 = assay: Serum bone turnover biomarker CTX-1; assay type: in vivo, homo sapiens
How it was run: (§1)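 Participants got test compound (5, 15 or 20 mg) or placebo once daily on day 1 and days 3–16. Serum was drawn at screening and pre-dose on days 1, 5, 7, 12 and 16, and on days 22 (±1) and 45 (±2), at the same time as baseline. CTX-1, P1NP and osteocalcin were measured by electrochemiluminescence immunoassay and BSAP by sandwich ELISA. Results are percent change from baseline versus pooled placebo.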

[2] = Pharmacokinetics Part 1, single oral dose, plasma and urine; assay type: in vivo, homo sapiens
How it was run: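 Healthy adults (men and women of non-child-bearing potential) got one oral dose of test compound (7, 20 or 40 mg; 6 per cohort) or placebo. Plasma was sampled pre-dose, at 15 and 30 min, and at 1–48 h (72 h at 40 mg only). Urine was collected over 0–72 h intervals. Analysis was LC-MS/MS after protein precipitation (plasma 1.00–6000 nmol/L). t½ = ln(2)/λz. Dose proportionality was assessed graphically and by power model.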

osteocalcin = assay: Serum bone turnover biomarker osteocalcin; assay type: in vivo, homo sapiens
How it was run: as §1

AXIN2 mRNA [3] = assay: Target engagement: AXIN2 mRNA; assay type: in vivo, homo sapiens; settings: hair follicle
How it was run: (§2)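 Hair follicles (2 mm micropunch) and skin biopsies (4 mm) were taken from the lower back of the head on day −1 and on day 16, 8 ± 2 h after the last of 14 consecutive once-daily doses. AXIN2 mRNA was measured by qRT-PCR and normalized to the geometric mean of HPRT1, IPO8 and POLR2A. Fold change from baseline was calculated by 2^−ΔΔCt, versus 8 pooled placebo participants.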

[4] = test system: alveolar epithelial type II cells; settings: cited from earlier work
Wnt16 = assay: Serum high-throughput proteomics; assay type: in vivo, homo sapiens; settings: study day 16
BSAP = assay: Serum bone turnover biomarker BSAP; assay type: in vivo, homo sapiens
How it was run: as §1

Phase 1 Part 1 = assay type: in vivo, homo sapiens
How it was run: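 Healthy adults were randomized to one oral dose of test compound (7, 20 or 40 mg; 6 active, 2 placebo per cohort), with a sentinel pair per cohort. Participants stayed in the unit ≥72 h post-dose, with follow-up at 6 ± 1 day. Adverse events were graded by CTCAE, and relatedness was assessed by the investigator. Placebo participants were pooled across cohorts.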

Wnt7a = assay: Serum high-throughput proteomics; assay type: in vivo, homo sapiens; settings: study day 16, 5, 15, 20 mg
AXIN2 mRNA [5] = assay: Target engagement: AXIN2 mRNA; assay type: in vivo, homo sapiens; settings: skin
How it was run: as §2

P1NP = assay: Serum bone turnover biomarker P1NP; assay type: in vivo, homo sapiens; settings: 15 mg QD for 14 days
How it was run: as §1

[6] = Pharmacokinetics Part 2, once daily oral dosing, plasma and urine; assay type: in vivo, homo sapiens
How it was run: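 Oral test compound or placebo was given once each morning at 5, 15 or 20 mg on day 1 and days 3–16. Plasma was sampled over 48 h after the day 1 dose and after the day 16 dose, with troughs pre-dose on days 4, 5, 6, 9 and 12. Urine was collected in intervals on days 1 and 16. Quantitation was by LC-MS/MS after protein precipitation.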

Phase 1 Part 2 = assay type: in vivo, homo sapiens
How it was run: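 Healthy adults got test compound (5, 15 or 20 mg) or placebo once daily on day 1 and days 3–16. The first cohort had 6 active and 2 placebo; later cohorts had 8 active and 3 placebo, each starting with a 2:1 sentinel group. Participants were discharged day 19, with follow-up 6 ± 1 and 29 ± 2 days after the last dose. Events were graded by CTCAE, with investigator-assessed relatedness. Placebo was pooled.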

[7] = Human PK, dose-to-man and exposure predictions; settings: 15 mg once daily
[8] = all dose levels, after 14 consecutive days of dosing

## Cn1c(=O)c2c(ncn2CC(=O)Nc2ccc(-c3ccccc3)nn2)n(C)c1=O [ETC-159]
[1]
  participants reporting dysgeusia: ≤ 50%
[1]; patients with advanced cancer
  circulating CTX-1 levels: increased circulating CTX-1 levels
Bone mineral density
  bone mineral density: caused loss of bone mineral density
tumor
  tumor response: induces tumor regression

## Cc1cc(-c2nccc3c2ccn3CC(=O)Nc2ccc(-c3cnccn3)cn2)ccn1 [AZD5055]
Lung collagen deposition
  collagen deposition in the lungs: reduced collagen deposition in the lungs
CTX-1; 15 mg QD for 14 days
  estimated increase in serum CTX-1 compared with the placebo group: 17.5%
CTX-1; 20 mg QD for 14 days
  estimated increase in serum CTX-1 compared with the placebo group: 32.8%
[2]; after a single dose, across dose cohorts
  mean terminal elimination half-life: 10 to 11 h
[2]; oral, across dose cohorts
  median time to maximum plasma concentration (tmax): 1 to 1.5 h
[2]; single doses 7-40 mg
  Dose proportionality (power-model approach): behaves dose-proportionally
osteocalcin; 15 and 20 mg doses
  serum osteocalcin levels: reductions
osteocalcin; lower doses
  serum osteocalcin levels vs placebo: comparable to those in the placebo group
AXIN2 mRNA [3]; 15 and 20 mg cohorts
  reduction of median AXIN2 mRNA levels: 50%–60%
AXIN2 mRNA [3]; [8]
  AXIN2 mRNA expression vs placebo-treated participants: significantly reduced from baseline
[4]
  differentiation of alveolar epithelial type II cells into alveolar type I cells: increasing differentiation of alveolar epithelial type II cells into alveolar type I cells
Wnt16
  Serum Wnt16 levels: reduced on study day 16 at the 15 and 20 mg AZD5055 dose levels
BSAP; 20 mg dose
  serum BSAP levels: reductions
BSAP; lower doses
  serum BSAP levels vs placebo: comparable to those in the placebo group
Phase 1 Part 1; Part 1, 7 mg
  Participants with at least one TEAE: 2 (33.3%) n (%)
Phase 1 Part 1; Part 1, 20 mg
  Participants with a grade 2 TEAE of nsVT: One
  Participants with at least one TEAE: 1 (16.7%) n (%)
Phase 1 Part 1; Part 1, 40 mg
  Participants with at least one TEAE: 1 (16.7%) n (%)
Phase 1 Part 1; Part 1 SAD pooled, N=18
  Any TEAEs possibly related to the IMP (as assessed by investigator): 3 (16.7%) n (%)
Phase 1 Part 1; Part 1 SAD pooled, n=18
  Abdominal pain upper: 1 (5.6) n (%)
  Application site scab: 1 (5.6) n (%)
  Cardiac disorders: 1 (5.6) n (%)
  Coronavirus infection: 0 n (%)
  Cough: 0 n (%)
  Dermatitis contact: 0 n (%)
  Dizziness: 1 (5.6) n (%)
  Dysgeusia: 0 n (%)
  Epistaxis: 0 n (%)
  Erythema: 0 n (%)
  Folliculitis: 0 n (%)
  Gastrointestinal disorders: 1 (5.6) n (%)
  General disorders and administration site conditions: 2 (11.1) n (%)
  Headache: 0 n (%)
  Infections and infestations: 0 n (%)
  Injury, poisoning and procedural complications: 0 n (%)
  Limb injury: 0 n (%)
  Medical device site dermatitis: 1 (5.6) n (%)
  Nasal discomfort: 0 n (%)
  Nausea: 1 (5.6) n (%)
  Nervous system disorders: 1 (5.6) n (%)
  Participants with ≥1 TEAE: 4 (22.2%) n (%) and 4 (22.2) n (%)
  Participants with ≥1 TEAE leading to discontinuation of investigational product: 0 n (%)
  Participants with ≥1 TEAE of grade 1 severity: 4 (22.2) n (%)
  Participants with ≥1 TEAE of grade 2 severity: 0 n (%)
  Participants with ≥1 TEAE of grade 3 severity: 0 n (%)
  Participants with ≥1 TESAE: 0 n (%)
  Photophobia: 0 n (%)
  Post procedural erythema: 0 n (%)
  Post procedural inflammation: 0 n (%)
  Procedural pain: 0 n (%)
  Respiratory, thoracic and mediastinal disorders: 1 (5.6) n (%)
  Sensation of foreign body: 0 n (%)
  Skin abrasion: 0 n (%)
  Skin and subcutaneous tissue disorders: 0 n (%)
  Suture rupture: 0 n (%)
  Ventricular tachycardia: 1 (5.6) n (%)
  Vessel puncture site haematoma: 0 n (%)
  Vision blurred: 0 n (%)
  Vomiting: 1 (5.6) n (%)
  Wheezing: 1 (5.6) n (%)
Phase 1 Part 1; Parts 1 and 2
  Deaths, SAEs, AEs of CTCAE grade 3 or higher: No deaths, serious adverse events (SAEs) or AEs of CTCAE grade 3 or higher were reported
  Participants with a TEAE of nsVT during the study: Three
  clinical laboratory results, vital signs, physical examinations, ECGs, oxygen saturation: no clinically significant changes
Phase 1 Part 1; both study parts
  Overall safety and tolerability: safe and well tolerated
Wnt7a
  Serum Wnt7a levels: reduced on study day 16 for all AZD5055 dose levels evaluated
AXIN2 mRNA [5]; 15 and 20 mg cohorts
  reduction of median AXIN2 mRNA levels: 50%–60%
AXIN2 mRNA [5]; [8]
  AXIN2 mRNA expression vs placebo-treated participants: significantly reduced from baseline
P1NP
  estimated decrease in serum P1NP compared with the placebo group: 56.3%
[6]; after 14 consecutive days of once daily treatment, 5-20 mg
  Dose proportionality of systemic exposure: increased in a dose-proportional manner
[6]; following repeated once daily dosing
  mean terminal half-life: 12 to 17 h
[6]; in vivo
  AZD5055 dose excreted unchanged in urine: Approximately 3%
  mean renal clearance: 0.2 to 0.3 L/h
[6]; once daily dosing
  Steady state conditions in plasma reached: ≤ 5 doses
  accumulation ratio: ≤ 2
Phase 1 Part 2; Part 2, 5 mg QD, N=8
  Any TEAE leading to discontinuation of IMP: 2 n (%)
Phase 1 Part 2; Part 2, 15 mg QD, N=9
  Any TEAE leading to discontinuation of IMP: 1 n (%)
Phase 1 Part 2; Part 2 MAD pooled, N=26
  Any TEAE possibly related to the IMP (as assessed by investigator): 7 (26.9%) n (%)
Phase 1 Part 2; Part 2 MAD pooled, n=26
  Abdominal pain upper: 0 n (%)
  Application site scab: 0 n (%)
  Breath odor: 1 (3.8) n (%)
  Cardiac disorders: 2 (7.7) n (%)
  Coronavirus infection: 1 (3.8) n (%)
  Cough: 0 n (%)
  Dermatitis contact: 0 n (%)
  Dizziness: 0 n (%)
  Dysgeusia: 2 n (%) and 2 (7.7) n (%)
  Epistaxis: 1 (3.8) n (%)
  Erythema: 1 (3.8) n (%)
  Eye disorders: 2 (7.7) n (%)
  Folliculitis: 1 (3.8) n (%)
  Gastrointestinal disorders: 1 (3.8) n (%)
  General disorders and administration site conditions: 11 (42.3) n (%)
  Headache: 5 (19.2) n (%)
  Infections and infestations: 2 (7.7) n (%)
  Injury, poisoning and procedural complications: 5 (19.2) n (%)
  Limb injury: 1 (3.8) n (%)
  Medical device site dermatitis: 11 (42.3) n (%)
  Nasal discomfort: 1 (3.8) n (%)
  Nausea: 0 n (%)
  Nervous system disorders: 7 (26.9) n (%)
  Participants with ≥1 TEAE: 21 (80.8%) n (%) and 21 (80.8) n (%)
  Participants with ≥1 TEAE of grade 1 severity: 16 (61.5%) n (%) and 16 (61.5) n (%)
  Participants with ≥1 TEAE of grade 2 severity: 5 (19.2%) n (%) and 5 (19.2) n (%)
  Participants with ≥1 TEAE of grade 3 severity: 0 n (%)
  Participants with ≥1 TESAE: 0 n (%)
  Photophobia: 1 (3.8) n (%)
  Post procedural erythema: 1 (3.8) n (%)
  Post procedural inflammation: 1 (3.8) n (%)
  Procedural pain: 2 (7.7) n (%)
  Respiratory, thoracic and mediastinal disorders: 2 (7.7) n (%)
  Sensation of foreign body: 1 (3.8) n (%)
  Skin abrasion: 1 (3.8) n (%)
  Skin and subcutaneous tissue disorders: 1 (3.8) n (%)
  Suture rupture: 0 n (%)
  Ventricular tachycardia: 2 (7.7) n (%)
  Vessel puncture site haematoma: 0 n (%)
  Vision blurred: 1 (3.8) n (%)
  Vomiting: 0 n (%)
  Wheezing: 0 n (%)
[7]
  predicted continuous inhibition of Porcupine across the dosing interval: > 75%
[7]; 3-fold in vitro IC50
  predicted trough AZD5055 concentration: 0.023 µmol/L
